# Assay results reported in ChEMBL document CHEMBL5331142, “Novel 1,4-Dihydropyridines as Specific Binders and Activators of SIRT3 Impair Cell Viability and Clonogenicity and Downregulate Hypoxia-Induced Targets in Cancer Cells” (J Med Chem, 2023).
# Calls of active or inactive are those of the source. No cut-off for these calls is given here.
# Key:
# MDA-MB-231 [1] = assay: Downregulation of SLUG gene expression in human MDA-MB-231 cells at 50 uM incubated for 48 hrs under hypoxia condition by qRT-PCR analysis; assay type: functional, cell-based
# Outline: (§1)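 MDA-MB-231 cells pretreated with 200 μM CoCl2 to induce hypoxia, then exposed to 50 μM compound for 48 h with CoCl2 maintained. qRT-PCR by the 2(−ΔCt) method vs DMSO control, mean ± SEM. Four independent experiments.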
# CAL-62 = assay: Downregulation of EPAS-1 expression in human CAL-62 cells at 50 uM incubated for 48 hrs under hypoxia condition by Western blot analysis; assay type: functional, cell-based
# Outline: (§2)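 CAL-62 or MDA-MB-231 cells made hypoxic with 200 μM CoCl2 for 24 h, then treated with 50 μM compound for 48 h with CoCl2 retained. Lysates (15 or 50 μg protein) immunoblotted for HIF-1α, EPAS-1 or CA-IX with ACTB, ECL detection. 3-TYP (1 μM) as control.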
# MDA-MB-231 [2] = assay: Downregulation of ZEB1 gene expression in human MDA-MB-231 cells at 50 uM incubated for 48 hrs under hypoxia condition by qRT-PCR analysis; assay type: functional, cell-based; outline: as §1
# [3] = molecular target: T1, NAD-dependent protein deacetylase sirtuin-1 (Homo sapiens) (UniProt Q96EB6); assay: Activation of N-terminal his-tagged human SIRT1 expressed in Escherichia coli at 10 uM using p53-acK381 as substrate in presence of NAD+ by NADH oxidation-coupled enzymatic assay
# T1 sequence (whole entry): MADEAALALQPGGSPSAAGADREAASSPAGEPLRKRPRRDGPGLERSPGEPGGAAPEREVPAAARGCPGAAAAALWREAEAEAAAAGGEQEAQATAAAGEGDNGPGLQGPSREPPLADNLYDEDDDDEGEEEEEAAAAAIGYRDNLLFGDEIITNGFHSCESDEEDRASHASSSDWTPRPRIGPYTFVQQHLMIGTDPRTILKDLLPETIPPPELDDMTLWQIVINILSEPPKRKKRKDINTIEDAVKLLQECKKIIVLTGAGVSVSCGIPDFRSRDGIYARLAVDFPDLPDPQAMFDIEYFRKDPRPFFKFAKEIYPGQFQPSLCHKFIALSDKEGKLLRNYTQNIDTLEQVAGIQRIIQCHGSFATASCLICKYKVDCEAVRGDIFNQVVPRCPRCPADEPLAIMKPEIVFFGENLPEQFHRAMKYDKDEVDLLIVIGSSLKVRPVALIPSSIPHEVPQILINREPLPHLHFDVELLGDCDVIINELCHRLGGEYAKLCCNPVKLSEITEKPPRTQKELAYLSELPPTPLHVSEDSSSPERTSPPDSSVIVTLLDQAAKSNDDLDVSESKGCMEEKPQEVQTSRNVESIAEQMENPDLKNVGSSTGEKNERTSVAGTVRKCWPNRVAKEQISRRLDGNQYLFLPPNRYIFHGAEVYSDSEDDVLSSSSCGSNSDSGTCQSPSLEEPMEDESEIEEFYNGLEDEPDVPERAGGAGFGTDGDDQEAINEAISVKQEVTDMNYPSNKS
# Outline: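 Coupled PncA/GDH deacylation assay following NADPH oxidation to NADP+. 1.5 μM sirtuin, 50 μM substrate peptide, 100 μM NAD+, compound at 10 μM, 5% final DMSO. Isoform-specific physiological substrates: p53-acK381 (SIRT1), […] (SIRT2), ACS2-acK642 (SIRT3), CPS1-succK537 (SIRT5). Sirtuins expressed in E. coli, Ni-NTA purified, tag cleaved, then size-exclusion chromatography.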
# MDA-MB-231 [4] = assay: Downregulation of MMP2 gene expression in human MDA-MB-231 cells at 50 uM incubated for 48 hrs by qRT-PCR analysis; assay type: functional, cell-based
# Outline: (§3)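 MDA-MB-231 cells treated with 50 μM compound for 48 h under normoxia, DMSO vehicle control. qRT-PCR quantified by the 2(−ΔCt) method as fold of control, mean ± SEM. Three independent experiments.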
# MDA-MB-231 [5] = assay: Downregulation of HIF1alpha expression in human MDA-MB-231 cells at 50 uM incubated for 48 hrs under hypoxia condition by Western blot analysis; assay type: functional, cell-based; outline: as §2
# MDA-MB-231 [6] = assay: Downregulation of MMP9 gene expression in human MDA-MB-231 cells at 50 uM incubated for 48 hrs under hypoxia condition by qRT-PCR analysis; assay type: functional, cell-based; outline: as §1
# [7] = molecular target: T2, NAD-dependent protein deacetylase sirtuin-3, mitochondrial (Homo sapiens) (UniProt Q9NTG7); assay: Activation of N-terminal his-tagged human SIRT3 (114 to 380 residues) deacylation activity expressed in Escherichia coli at 100 uM using ACS2-acK642 as substrate in presence of NAD+ by NADH oxidation-coupled enzymatic assay; details: filed as activator
# T2 sequence (whole entry): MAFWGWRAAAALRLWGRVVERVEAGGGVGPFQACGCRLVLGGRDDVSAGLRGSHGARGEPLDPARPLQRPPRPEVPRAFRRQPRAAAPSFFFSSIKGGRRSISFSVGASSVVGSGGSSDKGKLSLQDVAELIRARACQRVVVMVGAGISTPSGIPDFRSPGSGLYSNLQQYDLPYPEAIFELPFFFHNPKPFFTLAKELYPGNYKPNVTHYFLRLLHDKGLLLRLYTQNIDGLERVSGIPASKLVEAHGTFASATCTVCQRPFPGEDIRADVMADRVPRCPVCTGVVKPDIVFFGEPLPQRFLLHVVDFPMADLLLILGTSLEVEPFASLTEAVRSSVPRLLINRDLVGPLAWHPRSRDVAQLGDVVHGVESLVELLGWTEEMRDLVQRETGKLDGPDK
# Outline: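 Coupled PncA/GDH deacylation assay following NADPH oxidation to NADP+. 1.5 μM SIRT3 (E. coli-expressed, tag removed) with 50 μM ACS2-acK642 peptide and 100 μM NAD+, compound at 100 μM, 5% final DMSO.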
# MDA-MB-231 [8] = assay: Downregulation of MMP9 gene expression in human MDA-MB-231 cells at 50 uM incubated for 48 hrs by qRT-PCR analysis; assay type: functional, cell-based; outline: as §3
# MDA-MB-231 [9] = assay: Downregulation of MMP2 gene expression in human MDA-MB-231 cells at 50 uM incubated for 48 hrs under hypoxia condition by qRT-PCR analysis; assay type: functional, cell-based; outline: as §1
# MDA-MB-231 [10] = assay: Downregulation of COLLAGEN gene expression in human MDA-MB-231 cells at 50 uM incubated for 48 hrs under hypoxia condition by qRT-PCR analysis; assay type: functional, cell-based; outline: as §1
# MDA-MB-231 [11] = assay: Downregulation of SNAIL gene expression in human MDA-MB-231 cells at 50 uM incubated for 48 hrs by qRT-PCR analysis; assay type: functional, cell-based; outline: as §3
# [12] = molecular target: T2, NAD-dependent protein deacetylase sirtuin-3, mitochondrial (Homo sapiens); assay: Activation of human SIRT3 overexpressing in human MDA-MB-231 cells assessed as increase in GDH activity at 50 uM incubated for 4 hrs by absorbance assay; assay type: cell-based; details: filed as activator
# Outline: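 MDA-MB-231 cells exposed 4 h to 50 μM compound. 10^6 cells lysed in GDH assay buffer for 10 min on ice. Supernatant mixed with developer and glutamate, incubated 3 min at 37 °C, absorbance read at 450 nm with buffer blank subtracted. SIRT3-overexpressing MDA-MB-231 cells served as reference.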
# MDA-MB-231 [13] = assay: Downregulation of SNAIL gene expression in human MDA-MB-231 cells at 50 uM incubated for 48 hrs under hypoxia condition by qRT-PCR analysis; assay type: functional, cell-based; outline: as §1
SMILES,Activity (MDA-MB-231 [1]),Activity (CAL-62),Activity (MDA-MB-231 [2]),Activity [3],Activity (MDA-MB-231 [4]),Activity (MDA-MB-231 [5]),Activity (MDA-MB-231 [6]),Activity [7] [%],Activity (MDA-MB-231 [8]),Activity (MDA-MB-231 [9]),Activity (MDA-MB-231 [10]),Activity (MDA-MB-231 [11]),Activity [12],Activity (MDA-MB-231 [13])
CCOC(=O)C1=CN(C(=O)c2cc(OC)cc(OC)c2)C=C(C(=O)OCC)C1c1ccccc1,Active,Active,Active,inactive,Active,Active,Active,178,Active,Active,Active,Active,Active,Active
CCOC(=O)C1=CN(C(=O)c2ccc(OC)c(OC)c2)C=C(C(=O)OCC)C1c1ccccc1,Active,Active,Active,inactive,Active,Active,Active,387,Active,Active,Active,Active,Active,Active
